Source: ChEMBL document CHEMBL1145889, “Potent and selective inhibitors of platelet-derived growth factor receptor phosphorylation. 3. Replacement of quinazoline moiety and improvement of metabolic polymorphism of 4-[4-(N-substituted (thio)carbamoyl)-1-piperazinyl]-6,7-dimethoxyquinazoline derivatives” (J Med Chem, 2003)

Legend:
Assay type in all cases: ADME, organism-based
[1] = Maximum plasma concentration was determined after administering 30 mg/kg of compound orally in rat no.6 belonging to phenotype EM (extensive metabolizer); parameters: dose 30 mg/kg, route oral; conditions: po
Summary of the method: (§1)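 Male Sprague–Dawley rats (nos. 5–7) were given 30 mg/kg orally. Plasma concentration was determined by HPLC. Tmax, T1/2, MRT, Cmax and AUC came from model-independent analysis. Extensive and poor metabolizers were assigned from the concentration–time profiles.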

[2] = Volume of distribution at steady state was determined after administering 1 mg/kg of compound intravenously in rat no.3 belonging to phenotype EM (extensive metabolizer); parameters: dose 1 mg/kg, route intravenous; conditions: in vivo, iv, read-out: Vdss
Summary of the method: (§2)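 Male Sprague–Dawley rats (nos. 1–4) were dosed intravenously at 1 mg/kg. Plasma drug concentration was measured by HPLC. Parameters were derived by model-independent analysis. Rats were classed as extensive or poor metabolizers from their plasma profiles.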

[3] = Maximum plasma concentration was determined after administering 30 mg/kg of compound orally in rat no.5 belonging to phenotype PM (poor metabolizer); parameters: dose 30 mg/kg, route oral; conditions: po; summary of the method: as §1
[4] = Half-life period of orally administered compound (30 mg/kg) in rat no.5 belonging to phenotype PM (poor metabolizer); conditions: in vivo, po; summary of the method: as §1
[5] = Plasma clearance was determined after administering 1 mg/kg of compound intravenously in rat no.3 belonging to phenotype EM (extensive metabolizer); parameters: dose 1 mg/kg, route intravenous; conditions: iv; summary of the method: as §2
[6] = Mean residence time of intravenously administered compound (1 mg/kg) in rat no.1 belonging to phenotype EM (extensive metabolizer); conditions: in vivo, iv; summary of the method: as §2
[7] = Half-life period of orally administered compound (30 mg/kg) in rat no.6 belonging to phenotype EM (extensive metabolizer); conditions: in vivo, po; summary of the method: as §1
[8] = Half-life period of intravenously administered compound (1 mg/kg) in rat no.3 belonging to phenotype EM (extensive metabolizer); conditions: in vivo, iv, read-out: T1/2 beta (converted); summary of the method: as §2
[9] = Half-life period of intravenously administered compound (1 mg/kg) in rat no.1 belonging to phenotype EM (extensive metabolizer); conditions: in vivo, iv, read-out: T1/2 beta (converted); summary of the method: as §2
[10] = Mean residence time of intravenously administered compound (1 mg/kg) in rat no.3 belonging to phenotype EM (extensive metabolizer); conditions: in vivo, iv; summary of the method: as §2
[11] = Half-life period of orally administered compound (30 mg/kg) in rat no.7 belonging to phenotype PM (poor metabolizer); conditions: in vivo, po; summary of the method: as §1
[12] = Pharmacokinetic parameter (AUC) was determined after administering 30 mg/kg of compound orally in rat no.5 belonging to phenotype PM (poor metabolizer); parameters: dose 30 mg/kg, route oral; conditions: in vivo, po; summary of the method: as §1
[13] = Mean residence time after oral administration of 30 mg/kg of compound in rat no.5 belonging to phenotype PM (poor metabolizer); parameters: dose 30 mg/kg, route oral; conditions: in vivo; summary of the method: as §1
[14] = Half-life period of intravenously administered compound (1 mg/kg) in rat no.2 belonging to phenotype EM (extensive metabolizer); conditions: in vivo, iv, read-out: T1/2 beta (converted); summary of the method: as §2
[15] = Mean residence time of intravenously administered compound (1 mg/kg) in rat no.2 belonging to phenotype EM (extensive metabolizer); conditions: in vivo, iv; summary of the method: as §2
[16] = Plasma clearance was determined after administering 1 mg/kg of compound intravenously in rat no.2 belonging to phenotype EM (extensive metabolizer); parameters: dose 1 mg/kg, route intravenous; conditions: iv; summary of the method: as §2
[17] = Maximum time of retention of orally administered compound (30 mg/kg) in rat no.6 belonging to phenotype EM (extensive metabolizer); conditions: in vivo, po; summary of the method: as §1
[18] = Maximum time of retention of orally administered compound (30 mg/kg) in rat no.7 belonging to phenotype PM (poor metabolizer); conditions: in vivo, po; summary of the method: as §1
[19] = Volume of distribution at steady state was determined after administering 1 mg/kg of compound intravenously in rat no.1 belonging to phenotype EM (extensive metabolizer); parameters: dose 1 mg/kg, route intravenous; conditions: in vivo, iv, read-out: Vdss; summary of the method: as §2
[20] = Half-life period of intravenously administered compound (1 mg/kg) in rat no.4 belonging to phenotype PM (poor metabolizer); conditions: in vivo, iv, read-out: T1/2 beta (converted); summary of the method: as §2
[21] = Plasma clearance was determined after administering 1 mg/kg of compound intravenously in rat no.1 belonging to phenotype EM (extensive metabolizer); parameters: dose 1 mg/kg, route intravenous; conditions: iv; summary of the method: as §2
[22] = Volume of distribution at steady state was determined after administering 1 mg/kg of compound intravenously in rat no.4 belonging to phenotype PM (poor metabolizer); parameters: dose 1 mg/kg, route intravenous; conditions: in vivo, iv, read-out: Vdss; summary of the method: as §2
[23] = Pharmacokinetic parameter (AUC) was determined after administering 1 mg/kg of compound intravenously in rat no.1 belonging to phenotype EM (extensive metabolizer); parameters: dose 1 mg/kg, route intravenous; conditions: in vivo, iv; summary of the method: as §2
[24] = Mean residence time after oral administration of 30 mg/kg of compound in rat no.7 belonging to phenotype PM (poor metabolizer); parameters: dose 30 mg/kg, route oral; conditions: in vivo; summary of the method: as §1
[25] = Maximum time of retention of orally administered compound (30 mg/kg) in rat no.5 belonging to phenotype PM (poor metabolizer); conditions: in vivo, po; summary of the method: as §1
[26] = Pharmacokinetic parameter (AUC) was determined after administering 1 mg/kg of compound intravenously in rat no.4 belonging to phenotype PM (poor metabolizer); parameters: dose 1 mg/kg, route intravenous; conditions: in vivo, iv; summary of the method: as §2
[27] = Pharmacokinetic parameter (AUC) was determined after administering 30 mg/kg of compound orally in rat no.6 belonging to phenotype EM (extensive metabolizer); parameters: dose 30 mg/kg, route oral; conditions: in vivo, po; summary of the method: as §1
[28] = Maximum plasma concentration was determined after administering 30 mg/kg of compound orally n rat no.7 belonging to phenotype PM (poor metabolizer); parameters: dose 30 mg/kg, route oral; conditions: po; summary of the method: as §1
[29] = Mean residence time of intravenously administered compound (1 mg/kg) in rat no.4 belonging to phenotype PM (poor metabolizer); conditions: in vivo, iv; summary of the method: as §2
[30] = Pharmacokinetic parameter (AUC) was determined after administering 30 mg/kg of compound orally in rat no.7 belonging to phenotype PM (poor metabolizer); parameters: dose 30 mg/kg, route oral; conditions: in vivo, po; summary of the method: as §1
[31] = Plasma clearance was determined after administering 1 mg/kg of compound intravenously in rat no.4 belonging to phenotype PM (poor metabolizer); parameters: dose 1 mg/kg, route intravenous; conditions: iv; summary of the method: as §2
[32] = Volume of distribution at steady state was determined after administering 1 mg/kg of compound intravenously in rat no.2 belonging to phenotype EM (extensive metabolizer); parameters: dose 1 mg/kg, route intravenous; conditions: in vivo, iv, read-out: Vdss; summary of the method: as §2
[33] = Pharmacokinetic parameter (AUC) was determined after administering 1 mg/kg of compound intravenously in rat no.3 belonging to phenotype EM (extensive metabolizer); parameters: dose 1 mg/kg, route intravenous; conditions: in vivo, iv; summary of the method: as §2
[34] = Mean residence time after oral administration of 30 mg/kg of compound in rat no.6 belonging to phenotype EM (extensive metabolizer); parameters: dose 30 mg/kg, route oral; conditions: in vivo; summary of the method: as §1

A Cmax [1] of 5220 ng/mL, a Vd [2] of 0.15 L/kg and a Cmax [3] of 50700 ng/mL were found for COc1cc2ncnc(N3CCN(C(=O)Nc4ccc(C#N)cc4)CC3)c2cc1OC in this work. The half-life [4] was 5.25 h, the clearance [5] was 6.88 mL/min/kg and the MRT [6] was 0.65 h. For the same compound, the half-life [7] was 2.54 h, the half-life [8] was 0.39 h and the half-life [9] was 0.97 h. The MRT [10] was 0.35 h, the half-life [11] was 3.4 h and the AUC [12] was 815000 ng·h/mL. It also gave an MRT [13] of 8.56 h, a half-life [14] of 0.45 h and an MRT [15] of 0.39 h. For the same compound, the clearance [16] was 6.73 mL/min/kg, the Tmax [17] was 2 h and the Tmax [18] was 2 h. For the same compound, the Vd [19] was 0.22 L/kg, the half-life [20] was 3.1 h and the clearance [21] was 5.82 mL/min/kg. For the same compound, the Vd [22] was 0.18 L/kg, the AUC [23] was 2870 ng·h/mL and the MRT [24] was 6.36 h. It also gave a Tmax [25] of 8 h, an AUC [26] of 23600 ng·h/mL and an AUC [27] of 26300 ng·h/mL. It also gave a Cmax [28] of 35200 ng/mL, an MRT [29] of 4.2 h and an AUC [30] of 455000 ng·h/mL. It also gave a clearance [31] of 0.707 mL/min/kg, a Vd [32] of 0.16 L/kg and an AUC [33] of 2420 ng·h/mL. The MRT [34] was 3.92 h.
